From ChEMBL document CHEMBL1125294, “Chromophore-modified antineoplastic imidazoacridinones. Synthesis and activity against murine leukemias” (J Med Chem, 1992)
Values joined by “and” are separate entries in the source; they are usually repeats but may differ in a detail not shown here. Equal values may be shown once.

Key:
L1210 = assay: In vitro inhibitory activity against murine L1210 leukemia; assay type: functional, cell-based; conditions: Mus musculus
How it was run: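 Mouse L1210 leukemia cells were grown in RPMI 1640 with 5% fetal calf serum, penicillin and streptomycin, at 37 °C in 5% CO2. Cells were seeded at 5×10^4 cells/mL and exposed to four concentrations of compound dissolved in 50% ethanol.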

Mus musculus [1] = assay: Antineoplastic activity was evaluated in vivo against murine leukemia P388 (i.p./i.p.; days 1-5) and optimum dose was reported; assay type: functional
How it was run: (§1)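 BDF1 mice given 10^6 P388 lymphocytic leukemia cells ip on day 0, then treated ip on days 1-5 following NCI protocols. Full dose-response runs spanned ineffective to clearly toxic doses. Mean survival time was taken per group of eight mice and expressed as % T/C. The optimal dose is the one giving the highest T/C.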

Mus musculus [2] = assay: In vivo % T/C activity was measured against P388 leukemia; 155; assay type: functional; how it was run: as §1
Mus musculus [3] = assay: Antineoplastic activity was evaluated in vivo against murine leukemia P388 (i.p./i.p.; days 1-5) and optimum dose was reported;120; assay type: functional; how it was run: as §1
[4] = Toxicity in CDF1 male mice following a single intraperitoneal administration; assay type: organism-based; conditions: CDF1, mouse, in vivo, ip
How it was run: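 Acute toxicity after one ip dose in male CDF1 mice. The read-out is the LD50, given as preliminary estimates that are either a dose range or a bound in mg/kg.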

Mus musculus [5] = assay: In vivo % T/C activity was measured against P388 leukemia; 290; assay type: functional; how it was run: as §1
Mus musculus [6] = assay: In vivo % T/C activity was measured against P388 leukemia; assay type: functional; how it was run: as §1
Mus musculus [7] = assay: In vivo % T/C activity was measured against P388 leukemia;250; assay type: functional; how it was run: as §1
Mus musculus [8] = assay: In vivo % T/C activity was measured against P388 leukemia; 210; assay type: functional; how it was run: as §1

IC50 (L1210) | SMILES | Optimal dose (Mus musculus [1]) | further results
0.08 µg/mL and 180 nM | CCN(CC)CCCNc1ccc2ncn3c4ccc(O)cc4c(=O)c1c23 | 25 mg kg-1 injection-1 | –
0.014 µg/mL and 34 nM | CN(C)CCCNc1ccc2ncn3c4ccc(O)cc4c(=O)c1c23 | 5 mg kg-1 injection-1 | –
0.4 µg/mL and 890 nM | CCN(CC)CCCNc1ccc2nc(C)n3c4ccc(O)cc4c(=O)c1c23 | 25 mg kg-1 injection-1 | T/C (Mus musculus [2]): 150%
0.7 µg/mL and 1.55 µM | CCN(CC)CCNc1ccc2nc(C)n3c4ccc(OC)cc4c(=O)c1c23 | – | Optimal dose (Mus musculus [3]): 150 mg kg-1 injection-1
0.1 µg/mL and 230 nM | Cc1nc2ccc(NCCCN(C)C)c3c(=O)c4cc(O)ccc4n1c23 | 100 mg kg-1 injection-1 | –
1.4 µg/mL and 3.2 µM | COc1ccc2c(c1)c(=O)c1c(NCCCN(C)C)ccc3nc(C)n2c31 | 150 mg kg-1 injection-1 | –
0.7 µg/mL and 1.4 µM | CCN(CC)CCCNc1ccc2nc(C)n3c4ccc(OC)cc4c(=O)c1c23 | 150 mg kg-1 injection-1 | –
1.1 µg/mL and 2.5 µM | CCN(CC)CCCNc1ccc2ncn3c4ccc(OC)cc4c(=O)c1c23 | 150 mg kg-1 injection-1 | –
0.02 µg/mL and 48 nM | CN(C)CCNc1ccc2ncn3c4ccc(O)cc4c(=O)c1c23 | 12.5 mg kg-1 injection-1 | T/C (Mus musculus [8]): 210%
3.5 µg/mL and 8.2 µM | COc1ccc2c(c1)c(=O)c1c(NCCCN(C)C)ccc3ncn2c31 | 150 mg kg-1 injection-1 | –

Further lines, the molecule ahead of its results:

SMILES | IC50 (L1210) | Optimal dose (Mus musculus [1]) | further results
CCN(CC)CCNc1ccc2nc(C)n3c4ccc(O)cc4c(=O)c1c23 | 0.11 µg/mL and 250 nM | 75 mg kg-1 injection-1 | LD50 [4]: 500 mg/kg; T/C (Mus musculus [5]): 280%
O=C1c2ccccc2C(=O)c2c(NCCNCCO)ccc(NCCNCCO)c21 [AMETANTRONE] | 1.77 µg/mL and 3.65 µM | 12.5 mg kg-1 injection-1 | T/C (Mus musculus [6]): 300%
CCN(CC)CCNc1ccc2ncn3c4ccc(OC)cc4c(=O)c1c23 | 0.78 µg/mL and 1.8 µM | 100 mg kg-1 injection-1 | LD50 [4]: 500 mg/kg
COc1ccc2c(c1)c(=O)c1c(NCCN(C)C)ccc3ncn2c31 | 0.65 µg/mL and 1.65 µM | 100 mg kg-1 injection-1 | –
Cc1nc2ccc(NCCN(C)C)c3c(=O)c4cc(O)ccc4n1c23 | 0.06 µg/mL and 135 nM | 12.5 mg kg-1 injection-1 | T/C (Mus musculus [7]): 200%; LD50 [4]: 250 mg/kg
COc1ccc2c(c1)c(=O)c1c(NCCN(C)C)ccc3nc(C)n2c31 | 0.34 µg/mL and 770 nM | 150 mg kg-1 injection-1 | –
CCN(CC)CCNc1ccc2ncn3c4ccc(O)cc4c(=O)c1c23 [C-1311] | 0.013 µg/mL and 31 nM | 5 mg kg-1 injection-1 | LD50 [4]: > 200 mg/kg
